Series [1] has as its target T1, recombinant mouse CRT (calreticulin) (Mus musculus, UniProt P14211).
T1 sequence (P14211 18-416): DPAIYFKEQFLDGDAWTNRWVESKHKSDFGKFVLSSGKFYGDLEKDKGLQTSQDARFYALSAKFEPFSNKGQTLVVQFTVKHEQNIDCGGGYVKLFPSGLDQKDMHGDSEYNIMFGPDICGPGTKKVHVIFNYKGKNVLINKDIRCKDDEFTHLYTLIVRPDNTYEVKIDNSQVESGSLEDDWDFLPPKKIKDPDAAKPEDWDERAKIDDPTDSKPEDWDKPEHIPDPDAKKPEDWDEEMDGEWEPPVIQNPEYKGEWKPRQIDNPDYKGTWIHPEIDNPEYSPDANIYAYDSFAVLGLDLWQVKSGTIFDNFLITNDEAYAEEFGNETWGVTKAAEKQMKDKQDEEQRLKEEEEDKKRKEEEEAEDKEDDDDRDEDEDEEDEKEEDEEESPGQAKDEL
Description: Surface plasmon resonance binding to immobilized CRT. Conditions: SPR, 25°C, 10 mM HEPES pH 7.4, 50 mM KCl, 0.5 mM CaCl2, 100 μM ZnCl2, 0.005% surfactant P-20; mouse CRT immobilized 3000 RU; 10 μl/min; mean ± SEM. A general note: SPR reads the build-up and loss of mass on a sensor chip optically.

The subject of series [2] is osteoclasts in CIA joint tissues. Description: OC abundance in joint tissue of CIA mice. Type of series: in vivo, mouse. The following applies: various doses incl. 'subclinical'; N=10 PBS, 5 per treatment group; TRAP. The method, boiled down:
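Limbs from CIA mice given weekly i.p. test compound or PBS decalcified 14 days in 10% EDTA, paraffin-embedded, serially sectioned and stained for TRAP (or H&E). TRAP-positive multinucleated cells counted; total across front and rear paws and knees, mean ± SEM. N=10 PBS, 5 per treatment group.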

Series [3] concerns NO signaling. The following applies: ref [11]; cited from earlier work.
The subject of another series is bone damage in CIA mice. Description: X-ray radiological scoring of bone damage in CIA mice. In kind it is in vivo, mouse. Conditions: 0.8 and 8.0 ng/gm BW, N = 10, score 0-5. The method, boiled down: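 CIA mice dosed weekly i.p. with 0.8 or 8.0 ng/gm BW test compound or PBS. Limbs X-rayed on a microradiography system (anode current 25mA, 4.5 s exposure). Coded films scored blind by a rheumatologist, front and rear paws separately, 0–5 (none to complete joint destruction). N=10.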

Series [4] relates to ROS production in RAW 264.7 pre-OC cells. Description: ROS production. In kind it is cell-based, mouse. Conditions: RAW 264.7, 3 × 10^4/well, in words. The essentials: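 RAW 264.7 cells, 3×10^4 per well, exposed to various test compound concentrations and loaded with CM-H2DCFDA. Fluorescence (ex 488/em 515 nm) read every 5 min over 500 min; ROS expressed as FU/min.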
Series [5] has as its system osteoclast differentiation of DBA/1 mouse BMCs. Description: In vitro OC differentiation, mouse bone marrow cells. In kind it is cell-based. Conditions: M-CSF + RANKL, 6 days.
Series [6] has as its system bone matrix degradation by DBA/1 mouse BMC-derived OCs. Description: Degradation of artificial. The following applies: 100 nM c(HS4-4), primary DBA/1 BMCs, day 15, Von Kossa. Type of series: cell-based. The essentials:
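Test compound (100 nM) or PBS was added to mouse BMC cultures on osteoblast-derived matrix. SaOS-2 cells (12,000/well) grew in McCoy's 5A/15% FBS; at 80–90% confluence they were switched to osteoblast differentiation medium (10% FBS, 2mM glutamine, ascorbic acid, 10mM β-glycerol phosphate) for 20–25 days, then removed with 15mM NH4OH. DBA/1 BMCs (200,000/well) received M-CSF 10 ng/ml for 2 days, then M-CSF plus RANKL 20 ng/ml. At day 15, cells were removed; remaining matrix was Von Kossa-stained, photographed and area-quantified.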

Series [7] relates to TRAP-positive mononuclear (pre-OC) bone marrow cells. Description: Pre-OC abundance in bone marrow of CIA mice. Type of series: in vivo, mouse. The essentials: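 Fresh bone marrow cells harvested from CIA mice dosed weekly i.p. with various amounts of test compound or PBS; TRAP staining used to enumerate pre-osteoclasts.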
The test system of series [8] is bovine cortical bone disks / mouse BMC-derived OCs. Description: Ex vivo degradation of bovine bone disks. The following applies: 100 nM c(HS4-4), mouse BMCs, 10 days, OC counts and resorption pits. In kind it is cell-based. The method, boiled down: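 Bovine cortical bone disks (5-mm) were sonicated in water, stored dry, and sterilised in ethanol plus 30 min UV. Culture ran 10 days, medium renewed every other day. TRAP-positive OCs per disk were counted; cells were sonicated off in ammonium hydroxide; disks were stained with 1% toluidine blue for 30 s; pits were counted across the whole surface by reflected light. Mean ± SEM.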

The subject of series [9] is osteoclast formation of BMCs harvested from CIA mice. Description: Ex vivo OC differentiation of BMCs from treated CIA mice. Type of series: in vivo, mouse. Conditions: 6 days OC-differentiating culture, dose-dependent pattern. The essentials:
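DBA/1 mice (7 weeks) were immunised intradermally at the tail base with 100 μg chicken CII in CFA. They received test compound intraperitoneally once weekly at 0.0, 0.8, 8 or 80 ng/gm BW in 50 μl PBS. Bone marrow cells were then cultured for 6 days under OC-differentiating conditions (M-CSF 10 ng/ml; RANKL 20 ng/ml added after day 2). TRAP-positive multinucleated cells (>3 nuclei) were counted.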

The test system of series [10] is NO signaling. Description: NO signaling activation. Type of series: cell-based. Conditions: read-out: EC50 NO, Table I.
Series [11] relates to erosive bone damage in CIA mice. Description: Micro-CT of bone damage in CIA mice. Conditions: all treated mice, various doses. Type of series: in vivo, mouse. The essentials:
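Limbs from arthritic mice fixed in 10% formalin, stored in 70% ethanol, scanned in water: 80 kV, 80 μA, 0.508 mm Al filter plus acrylic beam flattener, 1600 ms/frame, 400 views at 0.5°, 4 frames averaged, 2×2 binning, 18 μm voxels. Bone masks for carpals, tarsals, calcaneus, talus, phalanges; thresholds 2000 HU cortical, 1200 HU trabecular.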

In series [12] the test system is collagen-induced arthritis in DBA/1 mice. Description: Collagen-induced arthritis: onset, incidence, arthritis score. Type of series: in vivo, mouse. The following applies: i.p.; for disease incidence: log-rank (Mantel-Cox).
The test system of another series is trypsin/chymotrypsin. The following applies: linear peptidic SE ligand, completely degraded; ref [11]; cited from earlier work.
The subject of series [13] is collagen-induced arthritis in mice. The following applies: 15-mer SE peptidic ligand in vivo in mice; ref [10]; cited from earlier work.
Series [14] concerns osteoclast differentiation of DBA/1 mouse BMCs. The following applies: 15-mer linear peptide; ref [10]; cited from earlier work.
Where [15] appears, read: 80 ng/gm BW per week, N=10 per group.
The mark [16] stands for this setting: 800 ng/gm BW per week, N=10 per group.

What is called EC50 is the concentration needed to bring the measured effect to its halfway point.

70-QKRAA-74 [70-74*0401]: in [1], the “Affinity to CRT, ka” value is reported as 2.9 ± 2.9 ×10^2 1/Ms and the “Affinity to CRT, kd” value was 5.6 ± 5.1 ×10^−3 1/s.
Turning to cQKRAA [c(HS4-4)], in [1], the “Affinity to CRT, ka” value is recorded as 2.7 ± 0.5 ×10^3 1/Ms and the “Affinity to CRT, kd” value is on record as 1.4 ± 0.2 ×10^−3 1/s. The “OC numbers in arthritic joints” value in [2] is on record as “significantly higher numbers of OCs”. Moreover, in the series with NO signaling [3], the “NO signaling activation, concentration” value is “low nM concentrations”. In the series with bone damage in CIA mice, the “bone damage (radiological score, X-ray)” value is “significantly higher bone damage”. The ROS signaling entry in series [4] is recorded as “activated ROS signaling”. For the same substance, the “OC differentiation (in words)” value in [5] is listed as “markedly enhanced OC differentiation in a dose-dependent manner”. Besides, the “degradation of artificial bone matrix” value in series [6] was “higher capacity to degrade artificial bone matrix”. Moreover, the “TRAP-positive pre-OC cells in bone marrow” value in [7] (80 ng/gm BW group) is “peak effect”. Moreover, in series [7] (all c(HS4-4)-treated mice), the “TRAP-positive mononuclear (pre-OC) cells in bone marrow, dose dependence” value was “dose-dependent effect”. Further, the “degradation of bovine bone disks” value in series [8] is “higher capacity to degrade artificial bone matrix and bovine bone disks ex vivo”. Moreover, in [9], the “OCs formed ex vivo by BMCs from treated CIA mice” value is “significantly higher numbers of OCs in a similar dose-dependent pattern”. Moreover, the EC50 in the series on NO signaling [10] came out at 0.001 µM. In addition, the “erosive bone damage (micro-CT)” value in series [11] is reported as “more severe erosive bone damage”. The “CIA soft tissue disease parameters (onset, incidence, score)” value in series [12] (0.8 ng/gm BW per week) was “no effect on any of the three CIA soft tissue disease parameters”. In series [12] (8.0 ng/gm BW per week), the “CIA soft tissue disease parameters (onset, incidence, score)” value is recorded as “no effect on any of the three CIA soft tissue disease parameters”. Also, in [12] (setting [15]), the disease onset result is “significantly facilitated disease onset” and the disease incidence result is “increased disease incidence”. The “mean arthritis scores (joint swelling)” value in series [12] (80 ng/gm BW per week, N=10 per group, 4-point scale per paw) is given as “significantly increased mean arthritis scores”. In addition, in series [12] (800 ng/gm BW per week ("the higher dose"), N=10 per group), the “mean arthritis scores, effect in the higher dose” value was “but not in the higher dose”. Also, in [12] (setting [16]), the disease onset result is “significantly facilitated disease onset” and the disease incidence entry is reported as “increased disease incidence”.
In the case of 65-KDLLEQKRAAVDTYC-79 [65-79*0401], in [1], the “Affinity to CRT, ka” value is reported as 5.1 ± 4.8 ×10^4 1/Ms and the “Affinity to CRT, kd” value is given as 7.4 ± 3.1 ×10^−3 1/s. In addition, the “time to complete degradation by trypsin/chymotrypsin” value in the series with trypsin/chymotrypsin was at most 30 min. In the series on NO signaling [10], the EC50 worked out at 60 µM. For the same substance, the “effect on erosive bone damage in CIA” value in [13] is given as “enhanced erosive bone damage in collagen-induced arthritis”. The osteoclastogenesis activation entry in series [14] was “can activate osteoclastogenesis”.
